One series addresses T1, murine GC‐A (Mus musculus, UniProt P18293).
T1 sequence (P18293 29-1057): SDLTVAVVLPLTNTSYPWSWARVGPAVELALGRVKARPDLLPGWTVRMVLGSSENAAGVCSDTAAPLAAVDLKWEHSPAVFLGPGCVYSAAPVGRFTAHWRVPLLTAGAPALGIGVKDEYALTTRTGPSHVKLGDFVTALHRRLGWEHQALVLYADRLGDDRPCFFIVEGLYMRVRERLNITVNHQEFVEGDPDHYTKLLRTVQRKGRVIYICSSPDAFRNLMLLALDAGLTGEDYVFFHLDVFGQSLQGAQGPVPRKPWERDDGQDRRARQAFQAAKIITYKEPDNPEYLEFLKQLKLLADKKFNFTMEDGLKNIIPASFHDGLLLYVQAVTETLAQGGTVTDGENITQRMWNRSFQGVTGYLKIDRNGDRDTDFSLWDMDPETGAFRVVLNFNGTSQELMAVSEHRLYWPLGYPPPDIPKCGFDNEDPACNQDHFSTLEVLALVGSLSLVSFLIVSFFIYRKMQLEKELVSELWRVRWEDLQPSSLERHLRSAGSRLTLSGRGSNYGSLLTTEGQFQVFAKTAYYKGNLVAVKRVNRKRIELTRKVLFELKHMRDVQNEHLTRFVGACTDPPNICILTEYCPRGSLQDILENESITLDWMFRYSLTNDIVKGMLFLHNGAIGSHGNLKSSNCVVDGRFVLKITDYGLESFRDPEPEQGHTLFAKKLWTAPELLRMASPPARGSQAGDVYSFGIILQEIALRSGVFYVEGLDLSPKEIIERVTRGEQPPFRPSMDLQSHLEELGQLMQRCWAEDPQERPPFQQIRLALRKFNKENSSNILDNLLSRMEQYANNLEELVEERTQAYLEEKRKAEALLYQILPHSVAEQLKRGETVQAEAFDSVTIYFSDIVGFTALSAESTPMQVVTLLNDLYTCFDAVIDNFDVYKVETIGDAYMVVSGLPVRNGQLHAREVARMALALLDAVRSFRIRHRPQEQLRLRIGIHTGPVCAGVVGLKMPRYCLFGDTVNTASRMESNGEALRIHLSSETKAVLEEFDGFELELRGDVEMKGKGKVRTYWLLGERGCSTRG
Kind of series: cGMP formation in GC‐A‐transfected HEK293 cells. The format is cell-based. The settings on record: 1 μM peptide, 5 min; cGMP ELISA; n = 3 in triplicates. A digest of the protocol: (§1)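 HEK293 cells in DMEM/10% FBS were transfected with murine GC‐A or GC‐B plasmid (PolyFect, DMEM/0.5% FBS); empty‐plasmid cells served as controls. After 24 h, cells were exposed to 1 μM peptide or Tris vehicle for 5 min, washed in cold HBSS and lysed. cGMP was measured by ELISA (405 nm, 570 nm correction) in pmol/mL; n = 3 in triplicates.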
In general terms: In an ELISA, binding on a coated surface is turned into a signal by an enzyme label.

For a further series, the system named is C57B/L6J mice. Kind of series: Plasma cGMP after bolus injection in normotensive mice. Particulars: plasma taken after 4 min haemodynamic measurement, cGMP ELISA. The format is in vivo, mouse. Summed up:
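Male 16‐week C57B/L6J mice (randomised, blinded) were anaesthetised with isoflurane, ventilated and kept at about 37°C, with a carotid pressure catheter and jugular cannula. After a 10‐min baseline, an i.v. bolus of 1.67 nmol peptide g‐1 or saline was given and haemodynamics followed for 4 min. EDTA blood was then taken by LV puncture. Plasma cGMP was ELISA‐measured after 95% ethanol extraction; n = 7 per peptide, 5 saline.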

Series [1] has as its system spontaneously hypertensive rats. Format: in vivo, rat.
For series [2] the test system is unchanged. The experiment in a line: Cardiac ANP and BNP mRNA by real time PCR in spontaneously hypertensive rats. Format: in vivo, rat. The settings on record: SHR; 3 days administration; RT‐PCR, relative to saline treated rats; n = 6. A digest of the protocol:
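After 3 days of subcutaneous osmotic minipump infusion (300 ng kg‐1 min‐1; saline controls) in male 12‐week SHR, cardiac RNA was isolated. 1 μg RNA was reverse‐transcribed and SYBR Green qPCR run with rat ANP and BNP primers. Melting curves checked product purity. Values are relative to saline‐treated rats; n = 6 per group.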
(Quantitative PCR measures a nucleic acid by following its amplification.)

For series [3], the system named is GC‐A and GC‐B double‐transfected HEK cells. Kind of series: Dose–response of cGMP in GC‐A and GC‐B double‐transfected HEK cells. The format is cell-based, mouse. Particulars: compared to BNP1‐32. Summed up: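 HEK293 cells were transfected with both murine GC‐A and GC‐B plasmids and used 24 h later. Cells were stimulated for 5 min with peptide at graded concentrations in Tris vehicle, washed in cold HBSS and lysed. cGMP was quantified by ELISA (405/570 nm). EC50 came from a sigmoidal dose–response fit, and curves were compared by two‐way ANOVA.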

The target of the next series is T2, murine GC‐B (Mus musculus, UniProt Q6VVW5).
T2 sequence (Q6VVW5 17-1047): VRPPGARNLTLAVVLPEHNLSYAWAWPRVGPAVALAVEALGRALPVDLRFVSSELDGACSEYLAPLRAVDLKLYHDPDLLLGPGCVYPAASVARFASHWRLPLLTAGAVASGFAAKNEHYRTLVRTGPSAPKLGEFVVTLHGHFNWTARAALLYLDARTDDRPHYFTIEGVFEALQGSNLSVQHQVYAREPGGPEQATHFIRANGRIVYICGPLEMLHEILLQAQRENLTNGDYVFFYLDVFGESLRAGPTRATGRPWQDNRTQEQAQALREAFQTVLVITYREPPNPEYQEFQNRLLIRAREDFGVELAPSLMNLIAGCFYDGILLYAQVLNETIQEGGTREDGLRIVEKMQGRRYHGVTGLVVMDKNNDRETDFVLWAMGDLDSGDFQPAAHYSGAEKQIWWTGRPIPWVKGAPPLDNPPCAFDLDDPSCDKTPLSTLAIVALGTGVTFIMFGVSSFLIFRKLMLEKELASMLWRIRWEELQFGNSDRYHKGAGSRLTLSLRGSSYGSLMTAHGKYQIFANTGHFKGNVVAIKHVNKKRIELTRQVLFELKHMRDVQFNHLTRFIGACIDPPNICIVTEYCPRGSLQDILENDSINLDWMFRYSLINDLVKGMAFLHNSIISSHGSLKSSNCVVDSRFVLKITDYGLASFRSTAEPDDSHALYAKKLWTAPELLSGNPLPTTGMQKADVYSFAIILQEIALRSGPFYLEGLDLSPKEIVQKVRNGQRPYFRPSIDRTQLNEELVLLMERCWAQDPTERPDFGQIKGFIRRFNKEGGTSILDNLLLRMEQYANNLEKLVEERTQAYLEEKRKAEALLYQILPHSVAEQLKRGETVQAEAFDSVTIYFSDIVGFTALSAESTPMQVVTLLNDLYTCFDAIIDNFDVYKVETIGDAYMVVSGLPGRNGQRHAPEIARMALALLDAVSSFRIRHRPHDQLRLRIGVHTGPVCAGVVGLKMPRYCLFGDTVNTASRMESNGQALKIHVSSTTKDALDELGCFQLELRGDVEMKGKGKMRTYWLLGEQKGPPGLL
The experiment in a line: cGMP formation in GC‐B‐transfected HEK293 cells. The format is cell-based. The settings on record: 1 μM peptide, 5 min; cGMP ELISA; n = 3 in triplicates. A digest of the protocol:
as §1

Series [4] can be described thus: Degradation of hBNP by human lung homogenate. Format: in vitro ADME. Particulars: 10 μM peptide; human lung homogenate 90 μg protein 150 μL buffer; Tris 50 mM pH 7.5 with 0.1% BSA; 37°C; 10 min; LCMS.

Positions of bridges follow the written chain, without caps; N, C: chain ends. Residues, ends and D or L forms follow the SMILES beside them. No end group written: not given here.

In the case of `CC[C@H](C)[C@@H]1NC(=O)[C@H](CCCNC(=N)N)NC(=O)[C@H](CC(=O)O)NC(=O)[C@H]([C@@H](C)CC)NC(=O)[C@H](CCCCN)NC(=O)[C@H](Cc2c[nH]cn2)NC(=O)CNC(=O)[C@H](Cc2ccccc2)NC(=O)[C@@H](NC(=O)[C@H](CO)NC(=O)[C@H](CO)NC(=O)[C@@H](NC(=O)[C@H](Cc2c[nH]cn2)NC(=O)[C@@H](NC(=O)[C@@H](NC(=O)[C@H](CCCCN)NC(=O)[C@H](CO)NC(=O)[C@@H](N)CC(N)=O)C(C)C)[C@@H](C)O)[C@@H](C)CC)CSSC[C@@H](C(=O)N[C@@H](CC(N)=O)C(=O)N[C@@H](C)C(=O)N[C@@H](CC(C)C)C(=O)N[C@@H](CCCCN)C(=O)O)NC(=O)CNC(=O)[C@H](CC(C)C)NC(=O)[C@H](CCCNC(=N)N)NC(=O)[C@H](CO)NC(=O)[C@H](C(C)C)NC(=O)[C@H](CO)NC(=O)CNC1=O` [BNP1‐30] (H-NSKVTHISSCFGHKIDRIGSVSRLGCNALK-OH; disulfide 10-26; N-terminus assumed), the “cGMP formation in GC‐A‐transfected HEK293 cells” value (“cGMP formation” for short) on murine GC‐A is recorded as “significantly higher”. In addition, the “Increase in plasma cGMP levels compared to BNP1‐32 treated animals” value in the series with C57B/L6J mice is listed as “more pronounced increase”. Further, in series [1] (SHR, osmotic minipump 300 ng kg^‐1 min^‐1 for 3 days, versus saline group), the “Lowering of SBP” value stood at 16%. In addition, the “Reduction of systolic BP (abstract)” value in series [1] (model of severe hypertension, 3‐day infusion) was 30 mmHg. In addition, in series [2], the “Cardiac ANP mRNA” value is on record as “more pronounced” and the “Cardiac BNP mRNA levels” value is on record as “significantly reduced”. The “Efficiency in dose‐response curves of double‐transfected HEK293 cells” value in series [3] is “more efficient”. For the same compound, on murine GC‐B, the “Stimulation of GC‐B in transfected HEK293 cells” value is reported as “much more pronounced effect” and the “cGMP effect on GC‐B transfected cells in comparison to BNP1‐32” value worked out at 3 fold.
As for “BNP1‐32: murine B‐type natriuretic peptide 1‐32, synthesised by Biosyntan (SQGSTLRVQQRPQNSKVTHISSCFGHKIDRIG; Brain natriuretic peptide 45; UniProt P40753 77-108, looked up, fragment)”, in the series with murine GC‐A, the “cGMP formation” value is listed as “stimulated their native receptor GC‐A”.
Regarding human BNP1‐32: mature human BNP1‐32, the “Degradation of hBNP1‐32 in human lung homogenate” value in series [4] was “decreased peak area”.
“murine ANP: murine atrial natriuretic peptide (SLRRSSCFGGRIDRIGAQSGLGCNSFRY; disulfide 7-23 (inferred); ends not checked; UniProt P05125 123-150, looked up)”: in the series with murine GC‐A, the “cGMP formation” value is recorded as “stimulated their native receptor GC‐A”.
